Data from ChEMBL document CHEMBL2057114, “Non-nucleoside inhibitors of the measles virus RNA-dependent RNA polymerase: synthesis, structure-activity relationships, and pharmacokinetics” (J Med Chem, 2012).
In brackets after ≈: the same amount, converted by molar mass.

What was measured:
Measles morbillivirus [1] = test: Antiviral activity against Measles virus Alaska infected african green monkey Vero cells expressing human SLAM assessed as decrease in virus-induced cytopathic effect; type: functional, organism-based
Measles morbillivirus [2] = test: Antiviral activity against Measles virus Alaska infected african green monkey Vero cells expressing human SLAM assessed as decrease in viral titer at EC50 of cytopathic inhibition; type: functional, organism-based
[3] = Solubility of the compound at pH 7.4 by nephelometric analysis; type: physicochemical; settings: buffer
How it was run: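 Aqueous solubility was measured by nephelometry in buffer at pH 7.4.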

Vero = test: Cytotoxicity against african green monkey Vero cells after 24 hrs by MTT assay; type: cell-based; settings: chlorocebus sabaeus
[4] = Metabolic stability of the compound in human liver S9 fractions assessed as compound remaining after 1 hr; type: ADME, subcellular, S9 fraction; settings: read-out: Stability
How it was run: (§1)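 Compound incubated one hour in liver S9 fraction, with the percentage of parent compound remaining as the readout.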

[5] = Metabolic stability of the compound in mouse liver S9 fractions assessed as compound remaining after 1 hr; type: ADME, subcellular, S9 fraction; settings: read-out: Stability; how it was run: as §1
Measles morbillivirus [6] = test: Inhibition of Measles virus RdRp expressed in baby hamster BSR-T7/5 cells by firefly luciferase mini replicon assay; type: cell-based
How it was run: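 BSR-T7/5 cells were transfected with plasmids encoding MeV L, N and P plus a firefly luciferase minigenome reporter, then incubated with a range of inhibitor concentrations or vehicle. Luciferase activity in cell lysates was read 36 h post-transfection relative to vehicle, and dose-response curves were built; three experiments.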

Caco-2 = test: Efflux ratio of permeability in human Caco2 cells; type: ADME, cell-based
How it was run: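 Caco-2 bidirectional permeability assay, with efflux ratio calculated from the two transport directions.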

[7] = AUC (0 to infinity) in Sprague-Dawley rat at 50 mg/kg, po; type: ADME, organism-based; design: time infinity, dose 50 mg/kg, route oral; settings: plasma
How it was run: (§2)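 Oral gavage at 10 and 50 mg/kg to Sprague-Dawley rats, given as a suspension in PEG200/0.5% methylcellulose (10/90), n = 4 per group. Plasma concentration was followed over time, and PK parameters were estimated by non-compartmental analysis.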

[8] = Cmax in Sprague-Dawley rat at 50 mg/kg, po; type: ADME, organism-based; design: dose 50 mg/kg, route oral; settings: in vivo; how it was run: as §2
[9] = Cmax in Sprague-Dawley rat at 10 mg/kg, po; type: ADME, organism-based; design: dose 10 mg/kg, route oral; settings: in vivo; how it was run: as §2
Rattus norvegicus [10] = test: Oral bioavailability in Sprague-Dawley rat at 10 mg/kg; type: ADME, organism-based; settings: in vivo
How it was run: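 Rats were dosed 2 mg/kg i.v. and 10 mg/kg p.o., and oral bioavailability F was derived by comparing the two routes.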

Rattus norvegicus [11] = test: Ratio of Cmax for ERDRP-00519 to Cmax for AS-136a in Sprague-Dawley rat at 10 to 50 mg/kg; type: ADME, organism-based; design: dose 10-50 mg/kg; settings: in vivo
[12] = AUC (0 to t) in Sprague-Dawley rat at 10 mg/kg, po; type: ADME, organism-based; design: dose 10 mg/kg, route oral; settings: plasma; how it was run: as §2
[13] = Half life in Sprague-Dawley rat at 50 mg/kg, po; type: ADME, organism-based; design: dose 50 mg/kg, route oral; settings: in vivo; how it was run: as §2
Rattus norvegicus [14] = test: Ratio of AUC for ERDRP-00519 to AUC for AS-136a in Sprague-Dawley rat at 10 to 50 mg/kg; type: ADME, organism-based; design: dose 10-50 mg/kg; settings: in vivo
[15] = Half life in Sprague-Dawley rat at 10 mg/kg, po; type: ADME, organism-based; design: dose 10 mg/kg, route oral; settings: in vivo; how it was run: as §2
[16] = Tmax in Sprague-Dawley rat at 10 mg/kg, po; type: ADME, organism-based; design: dose 10 mg/kg, route oral; settings: in vivo; how it was run: as §2
[17] = AUC (0 to t) in Sprague-Dawley rat at 50 mg/kg, po; type: ADME, organism-based; design: dose 50 mg/kg, route oral; settings: plasma; how it was run: as §2
[18] = AUC (0 to infinity) in Sprague-Dawley rat at 10 mg/kg, po; type: ADME, organism-based; design: time infinity, dose 10 mg/kg, route oral; settings: plasma; how it was run: as §2
[19] = Tmax in Sprague-Dawley rat at 50 mg/kg, po; type: ADME, organism-based; design: dose 50 mg/kg, route oral; settings: in vivo; how it was run: as §2

| SMILES | EC50 (Measles morbillivirus [1]) | solubility kinetic [3] | other results |
| --- | --- | --- | --- |
| COCOCC1CCCN(S(=O)(=O)c2ccc(NC(=O)c3cc(C(F)(F)F)nn3C)cc2)C1 (configuration not stated) | 3.8 µM |  |  |
| Cn1nc(C(F)(F)F)cc1C(=O)Nc1ccc(S(=O)(=O)N2CCCCC2CCO)cc1 (configuration not stated) | 2.7 µM | 62 µg/mL (≈ 135 µM) | EC50 (Measles morbillivirus [2]): 0.1 µM; CC50 (Vero): > 75 µM |
| CCOC(=O)CCC1CCCCN1S(=O)(=O)c1ccc(NC(=O)c2cc(C(F)(F)F)nn2C)cc1 (configuration not stated) | 6.7 µM |  |  |
| COCOCC1CCN(S(=O)(=O)c2ccc(NC(=O)c3cc(C(F)(F)F)nn3C)cc2)CC1 | 16 µM |  |  |
| Cn1nc(C(F)(F)F)cc1C(=O)Nc1ccc(S(=O)(=O)N2CCCCC2CCN2CCOCC2)cc1 (configuration not stated) | 4.6 µM | 55 µg/mL (≈ 104 µM) |  |
| Cn1nc(C(F)(F)F)cc1C(=O)Nc1ccc(S(=O)(=O)c2ccccc2O)cc1 | 4.5 µM | 67 µg/mL (≈ 158 µM) |  |
| Cn1nc(C(F)(F)F)cc1C(=O)Nc1ccc(S(=O)(=O)N2CCCCC2CO)cc1 (configuration not stated) | 2.8 µM | 61 µg/mL (≈ 137 µM) | CC50 (Vero): > 75 µM |
| Cn1nc(C(F)(F)F)cc1C(=O)Nc1ccc(S(=O)(=O)N2CCCCC2COCCO)cc1 (configuration not stated) | 8.3 µM |  |  |
| CC(=O)Oc1ccccc1S(=O)(=O)c1ccc(NC(=O)c2cc(C(F)(F)F)nn2C)cc1 | 4.5 µM |  |  |
| COc1ccccc1S(=O)(=O)c1ccc(NC(=O)c2cc(C(F)(F)F)nn2C)cc1 | 3.1 µM | < 15 µg/mL | CC50 (Vero): > 75 µM |
| CC(=O)NCC1CCCCN1S(=O)(=O)c1ccc(NC(=O)c2cc(C(F)(F)F)nn2C)cc1 (configuration not stated) | 14 µM |  |  |
| Cn1nc(C(F)(F)F)cc1C(=O)Nc1ccc(S(=O)(=O)N2CCCCC2CN)cc1 (configuration not stated) | 55 µM |  |  |
| Cn1nc(C(F)(F)F)cc1C(=O)Nc1ccc(S(=O)(=O)N2CCCCC2)cc1 | 2 µM | < 15 µg/mL | remaining at 1 h [4]: 69%; remaining at 1 h [5]: 79%; inhibition (Measles morbillivirus [6]): Dose-dependent effect; Ratio (Caco-2): 1.1; CC50 (Vero): > 75 µM |
| CCOC(=O)COCC1CCCCN1S(=O)(=O)c1ccc(NC(=O)c2cc(C(F)(F)F)nn2C)cc1 (configuration not stated) | 25 µM |  |  |
| Cn1nc(C(F)(F)F)cc1C(=O)Nc1ccc(S(=O)(=O)N2CCCC[C@H]2CCO)cc1 | 3.1 µM |  |  |
| COCOCC1CCCCN1S(=O)(=O)c1ccc(NC(=O)c2cc(C(F)(F)F)nn2C)cc1 (configuration not stated) | 1.5 µM |  |  |
| CN(C)CC1CCCCN1S(=O)(=O)c1ccc(NC(=O)c2cc(C(F)(F)F)nn2C)cc1 (configuration not stated) | > 150 µM |  |  |
| CCOC(=O)/C=C/C1CCCCN1S(=O)(=O)c1ccc(NC(=O)c2cc(C(F)(F)F)nn2C)cc1 (configuration not stated) | 6.8 µM |  |  |
| Cn1nc(C(F)(F)F)cc1C(=O)Nc1ccc(S(=O)(=O)N2CCCC[C@@H]2CCO)cc1 | 8.3 µM |  |  |
| C=Cc1ccccc1S(=O)(=O)c1ccc(NC(=O)c2cc(C(F)(F)F)nn2C)cc1 | > 50 µM |  |  |
| Cn1nc(C(F)(F)F)cc1C(=O)Nc1ccc(S(=O)(=O)N2CCCCC2CCCO)cc1 (configuration not stated) | 2.7 µM |  |  |
| Cn1nc(C(F)(F)F)cc1C(=O)Nc1ccc(S(=O)(=O)N2CCCCC2/C=C/CO)cc1 (configuration not stated) | 3.7 µM |  |  |
| Cn1nc(C(F)(F)F)cc1C(=O)Nc1ccc(S(=O)(=O)N2CCCCC2CN=[N+]=[N-])cc1 (configuration not stated) | 1.5 µM |  |  |
| Cn1nc(C(F)(F)F)cc1C(=O)Nc1ccc(S(=O)(=O)c2ccccc2)cc1 | 2.8 µM | 22 µg/mL (≈ 53.7 µM) | EC50 (Measles morbillivirus [2]): 0.09 µM; CC50 (Vero): > 75 µM |
| Cn1nc(C(F)(F)F)cc1C(=O)Nc1ccc(S(=O)(=O)N2CCCC[C@H]2CCN2CCOCC2)cc1 | 2.5 µM | 60 µg/mL (≈ 113 µM) | AUC(0-inf) [7]: 7860 ng·h/mL; Cmax [8]: 823 ng/mL; EC50 (Measles morbillivirus [2]): 0.06 µM; Cmax [9]: 195 ng/mL; remaining at 1 h [4]: 24%; inhibition (Measles morbillivirus [6]): Dose-dependent effect; F (Rattus norvegicus [10]): 39%; Ratio (Rattus norvegicus [11]): 10; AUC(0-t) [12]: 683 ng·h/mL; half-life [13]: 6.5 h; Ratio (Rattus norvegicus [14]): 10; half-life [15]: 2.2 h; Ratio (Caco-2): 2.6; CC50 (Vero): > 75 µM; Tmax [16]: 1.1 h; AUC(0-t) [17]: 3520 ng·h/mL; AUC(0-inf) [18]: 818 ng·h/mL; Tmax [19]: 1.5 h |
| Cn1nc(C(F)(F)F)cc1C(=O)Nc1ccc(S(=O)(=O)N2CCCCC2CN2CCOCC2)cc1 (configuration not stated) | 9.3 µM |  |  |
| Cn1nc(C(F)(F)F)cc1C(=O)Nc1ccc(S(=O)(=O)c2ccccc2CO)cc1 | 3.5 µM | 46 µg/mL (≈ 105 µM) | CC50 (Vero): > 75 µM |
| Cn1nc(C(F)(F)F)cc1C(=O)Nc1ccc(S(=O)(=O)c2ccccc2CN2CCOCC2)cc1 | > 75 µM |  |  |
